Structures are written as SMILES.

In test [1] the test system is Human alphaherpesvirus 1. Nature of the test: Inhibition of viral DNA synthesis in HSV-1 virus at the dose of 0.8 ug/mL. The class given is functional. A digest of the protocol: (§1)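 HSV-1-infected BSC1 cells labelled with [3H]thymidine (2 μCi/mL) from 3 h post-infection and harvested at 22 h. Lysed with 1% SDS and 0.3 mg/mL Pronase for 5 h at 37 °C. DNA banded on CsCl gradient (pH 8.0, 35000 rpm, 20 °C, 48 h). TCA-precipitable radioactivity in viral and cellular DNA peaks is summed and expressed as % of infected untreated culture.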

In test [2] the test system is Human alphaherpesvirus 1. Nature of the test: Growth inhibition against HSV-1 virus in BSCL cells at the dose of 0.8 ug/mL and 22h time of treatment. It is filed as functional. The following applies: Human alphaherpesvirus 1, BSCL. A digest of the protocol:
(§2)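 HSV-1 grown 22 h in BSC1 cells in the presence of compound after infection at 1 pfu/cell (1 h, 37 °C, wash, medium with 2% calf serum). Virus yield is titred by plaque assay on agar overlay: 4 days at 37 °C, crystal violet stain, plaque count. Reported as % inhibition of virus growth.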

For test [3], the system named is BSC-1. Put plainly: Inhibition of cellular DNA synthesis in BSCL cells at the dose of 0.8 ug/mL. The class given is functional, Cercopithecidae. The following applies: Chlorocebus aethiops. In a few lines:
as §1

The test system of test [4] is Human alphaherpesvirus 1. Put plainly: Antiviral activity against HSV-1 (Herpes simplex virus). It is filed as functional. In a few lines: (§3)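 Disk-diffusion gradient assay. BSC1 (M199) or Vero (RPMI) monolayers with 10% inactivated calf serum are infected to give confluent plaques. They are overlaid with Eagle's/1% agar/5% calf serum. A 5-mm paper disk soaked in compound (5 mg/mL in DMSO) is placed centrally, then 3–4 days at 37 °C, fix and stain. Diameter of the destroyed central zone = toxicity. Plaque-free diameter minus toxic diameter = antiviral activity.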

A further test has as its system Semliki Forest virus. Put plainly: Antiviral activity against forest virus. It is filed as functional. In a few lines:
as §3

For the next test, the system named is Vaccinia virus. Put plainly: Antiviral activity against Vaccinia virus. The class given is functional, Orthopoxvirus vaccinia. Details: unit not given here. A digest of the protocol: as §3
In another test the test system is Vero. Put plainly: Cytotoxicity against BSCL and Vero cells. It is filed as functional, Chlorocebus sabaeus. In a few lines:
as §3

The subject of test [5] is BSC-1. Nature of the test: Inhibition of cellular DNA synthesis in BSCL cells at the dose of 1.4 ug/mL. It is filed as functional, Cercopithecidae. The following applies: Chlorocebus aethiops. A digest of the protocol: as §1
Test [6] concerns Human alphaherpesvirus 1. Put plainly: Inhibition of viral DNA synthesis in HSV-1 virus at the dose of 1.4 ug/mL. It is filed as functional. In a few lines:
as §1

Test [7] deals with Human alphaherpesvirus 1. Nature of the test: Growth inhibition against HSV-1 virus in BSCL cells at the dose of 1.4 ug/mL and 22h time of treatment. It is filed as functional. The note with it: Human alphaherpesvirus 1, BSCL. A digest of the protocol: as §2
The test system of test [8] is BSC-1. Put plainly: Inhibition of cellular DNA synthesis in BSCL cells at the dose of 17.0 ug/mL. The following applies: Chlorocebus aethiops. It is filed as functional, Cercopithecidae. In a few lines:
as §1

Test [9] relates to Human alphaherpesvirus 1. Put plainly: Growth inhibition against HSV-1 virus in BSCL cells at the dose of 17.0 ug/mL and 22h time of treatment. It is filed as functional. The note with it: Human alphaherpesvirus 1, BSCL. In a few lines:
as §2

In test [10] the test system is Human alphaherpesvirus 1. Nature of the test: Inhibition of viral DNA synthesis in HSV-1 virus at the dose of 17.0 ug/mL. The class given is functional. In a few lines: as §1

Usually inhibition stands for the drop in the measured response relative to a control, in per cent. With `O=c1[nH]c(=O)n([C@H]2C[C@H](O)[C@@H](CO)O2)cc1I` [IDOXURIDINE], the inhibition at 0.8 µg/mL with Human alphaherpesvirus 1 [1] stood at 31.1%; with Human alphaherpesvirus 1 [2], 71.3%; in the test on BSC-1 [3], 21.5%.
In the case of `O=C[C@@H]1O[C@H](c2ccccc2)O[C@@H]2CO[C@@H](c3ccccc3)O[C@@H]12`, the Antiviral activity was determined as 8 mm with Human alphaherpesvirus 1 [4], 6 mm in the test on Semliki Forest virus and 12 in the test on Vaccinia virus. The molecule further displayed a Cytotoxicity in the test with Vero of 8 mm.
In the case of `Nc1ccn([C@@H]2O[C@H](CO)[C@@H](O)[C@@H]2O)c(=O)n1` [CYTARABINE], the inhibition at 1.4 µg/mL was 38.3% in the test with BSC-1 [5], 0% in the test with Human alphaherpesvirus 1 [6] and 93.6% in the test with Human alphaherpesvirus 1 [7].
`O=C1OCC/C1=C\[C@@H]1O[C@H](c2ccccc2)O[C@@H]2CO[C@@H](c3ccccc3)O[C@@H]12`: the Antiviral activity with Human alphaherpesvirus 1 [4] is 0 mm; with Semliki Forest virus it was 0 mm; in the test with Vaccinia virus it was 14. This molecule also came in with a Cytotoxicity in the test on Vero of 3 mm.
In the case of `CC(=O)OCC(OC(C)=O)C(OC(C)=O)C(C=C(C(C)=O)C(C)=O)OC(C)=O` (stereo unspecified), the Antiviral activity in the test on Human alphaherpesvirus 1 [4] was determined as 11 mm; in the test with Semliki Forest virus, 0 mm; in the test on Vaccinia virus it was 0. This molecule registered a Cytotoxicity in the test on Vero of 13 mm.
On to `CC(=O)/C(=C\[C@@H]1O[C@H](c2ccccc2)O[C@@H]2CO[C@@H](c3ccccc3)O[C@@H]12)C(=O)c1ccccc1`, for which the Antiviral activity with Human alphaherpesvirus 1 [4] came to 12 mm; in the test on Semliki Forest virus it was 0 mm; in the test with Vaccinia virus, 8. The Cytotoxicity in the test on Vero was 14 mm.
Taken in the same sequence, the figures for `CC(=O)OC(C=C(C(C)=O)C(C)=O)C(OC(=O)c1ccccc1)C(COC(=O)c1ccccc1)OC(C)=O` (stereo unspecified) were 4 mm, 4 mm, 6 and 2 mm.
Taken in the same sequence, the figures for `CC(=O)OCC(OC(C)=O)C(OC(C)=O)C(OC(C)=O)C(C=C(C(C)=O)C(C)=O)OC(C)=O` (stereo unspecified) were 1 mm, 0 mm, 3 and 8 mm.
Taken in the same sequence, the figures for `CC(=O)/C(=C\[C@@H]1O[C@H](c2ccccc2)O[C@H](CC(=O)Oc2ccccc2)[C@H]1C(=O)Oc1ccccc1)C(=O)Nc1ccccc1` were 2 mm, 0 mm, 9 and 4 mm.
Take `CC(=O)C(=C[C@@H]1O[C@H](c2ccccc2)O[C@@H]2CO[C@@H](c3ccccc3)O[C@@H]12)C(C)=O`: the values for the Antiviral activity in the test with Human alphaherpesvirus 1 [4], in the test on Semliki Forest virus and in the test on Vaccinia virus were 11 mm, 0 mm and 5, respectively. Besides, the inhibition at 17 µg/mL in the test with BSC-1 [8] was 80.7%; with Human alphaherpesvirus 1 [9], 95.5%; in the test on Human alphaherpesvirus 1 [10], 50.9%. In the test with Vero, this molecule yielded a Cytotoxicity of 10 mm.

These data come from ChEMBL document CHEMBL1122461, “Antiviral compounds. 1. Structure-activity relationship of some antiviral enediones derived from aldehydo sugars” (1983).
